# Data reported in PubChem BioAssay.
# Activity calls are given as the source filed them.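 How the source made its calls, unless noted: active means viability at or below 10% of carrier control in both of two separate runs; inconclusive means viability at or below 10% in only one of the two runs; inactive means the rest.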
# Columns and labels:
# [1] = reducers of endogenous Her2 protein level, primary screen, SKBR3 breast tumor cells, AlphaScreen, ATP viability (AID 461;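 active means Her2 level under about 52% in both replicate screens, with viability over 70% of control, limit read from the data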;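 on Her2 level: lower value means less Her2 protein in the cells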;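 on viability: percent of carrier control wells set as 100% viability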); settings: 18-24 h, measured here: SKBR3 viability, ATP luminescence, at 10 µM
# [2] = target: Receptor tyrosine-protein kinase erbB-2 (Homo sapiens) (UniProt P04626); assay: as above; settings: 18-24 h, at 10 µM, stronger effect = lower value
# Sequence of Receptor tyrosine-protein kinase erbB-2 (Homo sapiens) (P04626 whole entry, looked up): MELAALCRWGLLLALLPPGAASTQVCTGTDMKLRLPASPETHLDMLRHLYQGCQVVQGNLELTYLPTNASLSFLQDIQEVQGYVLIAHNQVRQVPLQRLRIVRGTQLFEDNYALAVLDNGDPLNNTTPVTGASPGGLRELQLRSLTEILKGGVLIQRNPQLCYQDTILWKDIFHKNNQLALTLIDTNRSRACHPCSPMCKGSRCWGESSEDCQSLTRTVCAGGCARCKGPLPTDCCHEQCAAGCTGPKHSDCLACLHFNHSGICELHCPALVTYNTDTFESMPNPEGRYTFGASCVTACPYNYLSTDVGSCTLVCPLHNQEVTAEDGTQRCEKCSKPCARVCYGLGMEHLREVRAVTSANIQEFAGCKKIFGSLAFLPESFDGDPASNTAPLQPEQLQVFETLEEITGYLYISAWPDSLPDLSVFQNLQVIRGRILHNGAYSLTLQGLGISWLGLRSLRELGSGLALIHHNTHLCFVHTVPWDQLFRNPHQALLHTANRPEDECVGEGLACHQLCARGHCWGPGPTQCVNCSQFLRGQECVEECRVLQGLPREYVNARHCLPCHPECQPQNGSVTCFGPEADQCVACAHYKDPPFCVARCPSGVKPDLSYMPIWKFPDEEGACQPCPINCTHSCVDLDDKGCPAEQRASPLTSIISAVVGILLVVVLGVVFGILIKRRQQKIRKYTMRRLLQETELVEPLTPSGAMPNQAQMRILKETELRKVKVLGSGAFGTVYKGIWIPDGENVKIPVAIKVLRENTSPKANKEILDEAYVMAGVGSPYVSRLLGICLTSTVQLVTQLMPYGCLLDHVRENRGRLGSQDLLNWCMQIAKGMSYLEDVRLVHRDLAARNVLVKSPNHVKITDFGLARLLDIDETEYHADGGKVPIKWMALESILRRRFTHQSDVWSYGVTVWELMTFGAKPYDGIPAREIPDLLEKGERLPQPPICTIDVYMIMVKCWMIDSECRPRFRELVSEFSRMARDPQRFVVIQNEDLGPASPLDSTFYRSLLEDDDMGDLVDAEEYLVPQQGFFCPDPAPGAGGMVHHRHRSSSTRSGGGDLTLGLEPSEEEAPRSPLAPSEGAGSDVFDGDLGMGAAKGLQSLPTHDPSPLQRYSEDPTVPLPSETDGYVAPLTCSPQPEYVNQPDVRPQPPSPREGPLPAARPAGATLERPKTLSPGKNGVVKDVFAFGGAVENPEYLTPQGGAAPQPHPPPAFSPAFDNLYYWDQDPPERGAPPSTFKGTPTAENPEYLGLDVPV
# [3] = SK-BR-3 cell growth inhibitors, pilot screen, 24 h, human (AID 572); settings: SK-BR-3 viability, CellTiter-Glo luminescence, at 10 µM, stronger effect = lower value;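 further: compound exposure lasted between 18 and 24 h rather than exactly 24 h; 100% = carrier-treated control wells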
# [4] = HUVEC growth inhibition – cell-based, human, primary screen (AID 575;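 active means viability at or below 30% in both replicate assays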;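 further: 100% = median of untreated cell wells with 0.1% DMSO on each plate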); settings: HUVEC proliferation, CellTiter-Glo luminescence, 72 h; at 10 µM; stronger effect = lower value
# Summary of the method: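 Assay system: Primary human umbilical vein endothelial cells | Quantity: 1250 cells per well | Medium: Supplemented EBM, 2% fetal bovine serum | Detection: CellTiter-Glo luminescence measuring cellular ATP | Read-out: % viability vs DMSO wells | Plate: Collagen-coated 384-well format | Times: 72 h exposure, 37 °C, 5% CO2, 30 min RT equilibration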
# [5] = growth inhibitors of H69AR lung tumor, primary screen, human, duplicate replicates (AID 580;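 active means viability at or under a set limit in both replicates, limit being median viability minus 3 SD, cut at about 48% in these data, passing the limit was not always enough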;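 further: 100% = mean luminescence of untreated wells and 0% = no signal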); settings: H69AR lung tumor cells viability, ATP luminescence, 72 h; at 10 µM; stronger effect = lower value
# [6] = reversal of MRP1-mediated doxorubicin resistance, pilot screen, H69AR cells, doxorubicin co-treatment (AID 601;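 active means viability loss from added drug above about 55%, and viability with drug at most 40%, in both replicates, limit read from the data, passing the limit was not always enough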); settings: CellTiter-Glo, 72 h, at 10 µM; for differential viability (reversal): stronger effect = higher value
# [7] = 384-well plate pilot, post-Golgi transport modulator project, inhibition of yeast transport mutant growth (AID 636; in the data active means inhibition above about 31%); settings: absorbance 615 nm, about 18 h, stronger effect = higher value
# [8] = growth suppression of yeast trafficking mutant, preliminary HTS, modulators of trafficking downstream of Golgi apparatus project, 1536-format plate, OD 615 nm (AID 637; in the data active means inhibition above about 30%); settings: yeast transport mutant growth, absorbance 615 nm, 18 h; stronger effect = higher value
# [9] = H69AR cells + 2 uM doxorubicin, measured here: viability with 2 uM doxorubicin, stronger effect = lower value
# [10] = H69AR cells, compound alone cytotoxicity
Structure (SMILES),viability [1],Her2 level [2],viability [3],viability [4],viability [5],differential viability (reversal) ([6]; H69AR cells + 2 uM doxorubicin),"viability [6, 9]","viability [6, 10]",inhibition [7],inhibition [8]
Cc1cc(NC(=O)NC(=O)c2cccc(OC(F)(F)C(F)F)c2)n[nH]1,99.5%,94% (inactive),99.5% (inactive),80.4% (inactive),85.2% (inactive),-12.8% (inactive),98%,85.2%,-3.73% (inactive),20% (inactive)
Cc1cccc(-c2cc3nc(C)cc(NCCCN(C)C)n3n2)c1,91.5%,87.5% (inactive),91.5% (inactive),57.5% (inactive),82.8% (inactive),6.94% (inactive),75.8%,82.8%,-6.93% (inactive),1.97% (inactive)
CC1=C(n2nnc3ccccc32)C(c2ccccc2)C(C#N)=C(N)O1 (stereo not given),72%,73% (inactive),72% (inactive),82.8% (inactive),83.8% (inactive),1.96% (inactive),81.9%,83.8%,-3.9% (inactive),-4.1% (inactive)
Cc1ccccc1NS(=O)(=O)c1cc(S(C)(=O)=O)ccc1Cl,96%,98.5% (inactive),96% (inactive),110% (inactive),94.4% (inactive),3.12% (inactive),91.3%,94.4%,-2.4% (inactive),-4.29% (inactive)
COc1cccc(NC(=O)CN2CCN(c3ccccc3F)CC2)c1,90%,88.5% (inactive),90% (inactive),107% (inactive),94.9% (inactive),1.8% (inactive),93.1%,94.9%,-4.4% (inactive),35.6% (active)
O=C1C(C=NCCCn2ccnc2)=C(O)c2ccccc21,83%,82.5% (inactive),83% (inactive),105% (inactive),99.2% (inactive),17.2% (inactive),82%,99.2%,-5.14% (inactive),-1.75% (inactive)
COCCOc1nc2ccccc2nc1C,126%,94% (inactive),126% (inactive),88.4% (inactive),87.6% (inactive),0.7% (inactive),86.9%,87.6%,-3.55% (inactive),4.19% (inactive)
CCSc1ncc(C#N)c(=O)[nH]1,117%,119% (inactive),117% (inactive),96.5% (inactive),95% (inactive),-2.66% (inactive),97.6%,95%,-7.76% (inactive),-3.28% (inactive)
N#Cc1nc(-c2ccco2)oc1N1CCN(c2cccc(Cl)c2)CC1,87%,85.5% (inactive),87% (inactive),90.1% (inactive),90% (inactive),-5.21% (inactive),95.2%,90%,-4.13% (inactive),4.29% (inactive)
CCOc1ccc(-n2c(C)nc3c(cnn3-c3ccc(Cl)cc3)c2=O)cc1,95%,99.5% (inactive),95% (inactive),80.3% (inactive),80.7% (inactive),-6.13% (inactive),86.8%,80.7%,-0.39% (inactive),-3.06% (inactive)
Nc1nc(-c2ccccc2Br)cs1,91.5%,96.5% (inactive),91.5% (inactive),86.3% (inactive),91.5% (inactive),9.75% (inactive),81.8%,91.5%,-0.66% (inactive),-8.55% (inactive)
O=C(CSC1=NC(=O)C(Cc2ccccc2)C(=O)N1)NC1CCCCC1 (stereo not given),100%,118% (inactive),100% (inactive),87.8% (inactive),91.7% (inactive),8.56% (inactive),83.2%,91.7%,-0.53% (inactive),23.1% (inactive)
COc1ccccc1OCCn1c(=O)sc2ccccc21,95%,93% (inactive),95% (inactive),89.6% (inactive),99.6% (inactive),-8.55% (inactive),108%,99.6%,-1.05% (inactive),-7.94% (inactive)
COc1ccc(Cl)cc1NC(=O)c1oc(C)nc1C,91%,71.5% (inactive),91% (inactive),91% (inactive),90.1% (inactive),-2.13% (inactive),92.3%,90.1%,-5.95% (inactive),6.5% (inactive)
Cc1cccc(COc2ccc(/C(O)=C3\C(=O)C(=O)N(CCN(C)C)C3c3ccncc3)cc2)c1 (stereo not given),108%,94% (inactive),108% (inactive),105% (inactive),97.3% (inactive),-3.29% (inactive),101%,97.3%,-2.11% (inactive),3.28% (inactive)
Cc1ccc(-n2c(=O)c3sccc3n(CC(=O)NCc3ccco3)c2=O)cc1,107%,102% (inactive),107% (inactive),96.5% (inactive),99% (inactive),7.63% (inactive),91.4%,99%,-5.53% (inactive),-2.91% (inactive)
